17 molecules from ChEMBL document CHEMBL4261585, “Synthesis of 1,2,3-triazole linked 4(3H)-Quinazolinones as potent antibacterial agents against multidrug-resistant Staphylococcus aureus” (Eur J Med Chem, 2018) can be followed below.

Common to all, as to format: functional
One assay relates to Staphylococcus aureus. The assay is described as follows: Antibacterial activity against Staphylococcus aureus ATCC 29213 after 16 to 18 hrs by CLSI method. An outline of the steps: (§1)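 Broth microdilution MIC per CLSI. A single colony from Mueller-Hinton agar is grown overnight in cation-supplemented Mueller-Hinton broth (37 °C, shaking, 18–24 h). Incubation is 37 °C for 16–18 h. MIC is the lowest concentration with no visible growth. Three independent runs, each in duplicate.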

In another assay the test system is Escherichia coli. The assay is described as follows: Antibacterial activity against Escherichia coli ATCC 25922 after 16 to 18 hrs by CLSI method. The method, boiled down: as §1
The subject of another assay is Klebsiella pneumoniae. The assay is described as follows: Antibacterial activity against Klebsiella pneumoniae ATCC BAA-1705 after 16 to 18 hrs by CLSI method. The method, boiled down: as §1
Another assay concerns Acinetobacter baumannii. The assay is described as follows: Antibacterial activity against Acinetobacter baumannii BAA-1605 after 16 to 18 hrs by CLSI method. The method, boiled down:
as §1

Another assay has as its system Pseudomonas aeruginosa. The assay is described as follows: Antibacterial activity against Pseudomonas aeruginosa ATCC 27853 after 16 to 18 hrs by CLSI method. An outline of the steps: as §1
Assay [1] relates to Mycolicibacterium fortuitum. The assay is described as follows: Antimycobacterial activity against Mycobacterium fortuitum by pesto blue-dye based broth microdilution assay. In general terms: Broth dilution looks for growth in wells or tubes with falling amounts of substance.
In the next assay the test system is Mycobacteroides chelonae. The assay is described as follows: Antimycobacterial activity against Mycobacterium chelonae by pesto blue-dye based broth microdilution assay.
The subject of assay [2] is Mycobacteroides abscessus. The assay is described as follows: Antimycobacterial activity against Mycobacterium abscessus by pesto blue-dye based broth microdilution assay.
Assay [3] deals with Mycobacterium tuberculosis. Nature of the assay: Antimycobacterial activity against Mycobacterium tuberculosis H37Rv ATCC 27294 after 7 days by pesto blue-dye based broth microdilution assay. The settings on record: H37Rv ATCC 27294, 168 h. The method, boiled down: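 Broth microdilution in Middlebrook 7H9 with 10% ADC-Tween-80 (0.2% glycerol, 0.05% Tween-80). Compound is added from 10 mg/mL DMSO stocks as two-fold dilutions, 64–0.5 mg/L. Plates are incubated 7 days at 37 °C and read with PrestoBlue resazurin dye. MIC is the lowest concentration inhibiting visible growth, three replicates in duplicate.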

≈ marks a conversion by molar mass, not a printed value. Where a SMILES comes first, the peptide text is derived from it. Bridges are numbered along the chain shown (N, C = ends). [ ]: non-standard residue; d: D form. Dab = NCC[C@H](N)C(=O)O

As usually defined, the MIC is the smallest concentration in the dilution series that meets the test's criterion for growth inhibition. Low readings indicate greater potency, high ones weaker potency. Consider `COc1ccc(-n2cc(COc3cccc(-n4c(C)nc5ccccc5c4=O)c3)nn2)cc1`, for which the MIC (in the assay with Staphylococcus aureus; against Escherichia coli; in the assay on Klebsiella pneumoniae; with Acinetobacter baumannii; in the assay with Pseudomonas aeruginosa; in assay [1]) was more than 64 µg/mL each time. The MIC (in the assay on Mycobacteroides chelonae; in assay [2]; in assay [3]) was more than 64 µg/mL each time.

For the molecule `N#Cc1ccc(/C=C/c2nc3ccccc3c(=O)n2-c2cccc(OCc3cn(-c4cccc(C(=O)O)c4)nn3)c2)cc1`, the MIC is 4 µg/mL (≈ 7.06 µM) against Staphylococcus aureus; more than 64 µg/mL in the assay with Escherichia coli; more than 64 µg/mL in the assay on Klebsiella pneumoniae; more than 64 µg/mL in the assay with Acinetobacter baumannii; more than 64 µg/mL with Pseudomonas aeruginosa; more than 64 µg/mL in [1]. In addition, the MIC (in the assay with Mycobacteroides chelonae; in assay [2]; in assay [3]) was more than 64 µg/mL each time.

As for `COc1ccc(-n2cc(COc3cccc(-n4c(/C=C/c5ccc(C#N)cc5)nc5ccccc5c4=O)c3)nn2)cc1`, the MIC in the assay with Staphylococcus aureus is 4 µg/mL (≈ 7.24 µM); in the assay with Escherichia coli, more than 64 µg/mL; with Klebsiella pneumoniae, more than 64 µg/mL; against Acinetobacter baumannii, more than 64 µg/mL; against Pseudomonas aeruginosa, more than 64 µg/mL; in assay [1], more than 64 µg/mL. The MIC (against Mycobacteroides chelonae; in assay [2]; in assay [3]) was more than 64 µg/mL in each case.

Take `COc1ccc(Cn2cc(COc3cccc(-n4c(/C=C/c5ccc(C#N)cc5)nc5ccccc5c4=O)c3)nn2)cc1`: the MIC in the assay on Staphylococcus aureus is 0.5 µg/mL (≈ 0.882 µM); in the assay with Escherichia coli it was more than 64 µg/mL; against Klebsiella pneumoniae it was more than 64 µg/mL; with Acinetobacter baumannii it was more than 64 µg/mL; in the assay with Pseudomonas aeruginosa it was more than 64 µg/mL; in assay [1], more than 64 µg/mL. Besides, the MIC (against Mycobacteroides chelonae; in assay [2]; in assay [3]) was more than 64 µg/mL each time.

As for `Cc1nc2ccccc2c(=O)n1-c1cccc(OCc2cn(-c3cccc(O)c3)nn2)c1`, the MIC (against Staphylococcus aureus; in the assay on Escherichia coli; in the assay on Klebsiella pneumoniae; in the assay on Acinetobacter baumannii; against Pseudomonas aeruginosa; in [1]) was more than 64 µg/mL throughout. In addition, the MIC (with Mycobacteroides chelonae; in assay [2]; in [3]) was more than 64 µg/mL throughout.

As for `Cc1nc2ccccc2c(=O)n1-c1cccc(OCc2cn(-c3cccc(Cl)c3)nn2)c1`, the minimal inhibitory concentration (MIC) (against Staphylococcus aureus; in the assay on Escherichia coli; against Klebsiella pneumoniae; with Acinetobacter baumannii; with Pseudomonas aeruginosa; in [1]) was more than 64 µg/mL in each case. Besides, the MIC (in the assay with Mycobacteroides chelonae; in assay [2]; in [3]) was more than 64 µg/mL in each case.

Consider `CCC(C)(C)c1ccc(OCc2cn(-c3cccc(-n4c(C)nc5ccccc5c4=O)c3)nn2)cc1`, for which the MIC (with Staphylococcus aureus; against Escherichia coli; in the assay with Klebsiella pneumoniae; against Acinetobacter baumannii; with Pseudomonas aeruginosa; in assay [1]) was more than 64 µg/mL each time. Further, the MIC (with Mycobacteroides chelonae; in assay [2]; in [3]) was more than 64 µg/mL each time.

With `O=c1c2ccccc2nc(/C=C/c2ccc(Cl)cc2)n1-c1cccc(-n2cc(-c3ccccc3)nn2)c1`, the MIC (with Staphylococcus aureus; in the assay with Escherichia coli; in the assay with Klebsiella pneumoniae; in the assay with Acinetobacter baumannii; against Pseudomonas aeruginosa; in assay [1]) was more than 64 µg/mL throughout. Further, the MIC (in the assay on Mycobacteroides chelonae; in assay [2]; in assay [3]) was more than 64 µg/mL in each case.

With `N#Cc1ccc(/C=C/c2nc3ccccc3c(=O)n2-c2cccc(OCc3cn(-c4cccc(F)c4)nn3)c2)cc1`, the MIC against Staphylococcus aureus was 0.5 µg/mL (≈ 0.925 µM); in the assay on Escherichia coli, more than 64 µg/mL; against Klebsiella pneumoniae, more than 64 µg/mL; with Acinetobacter baumannii, more than 64 µg/mL; against Pseudomonas aeruginosa it was more than 64 µg/mL; in assay [1] it was more than 64 µg/mL. The MIC (against Mycobacteroides chelonae; in assay [2]; in assay [3]) was more than 64 µg/mL throughout.

For the molecule `N#Cc1ccc(/C=C/c2nc3ccccc3c(=O)n2-c2ccc(OCc3cn(Cc4ccc(Br)cc4)nn3)cc2)cc1`, the MIC (in the assay on Staphylococcus aureus; with Escherichia coli; with Klebsiella pneumoniae; in the assay with Acinetobacter baumannii; with Pseudomonas aeruginosa; in [1]) was more than 64 µg/mL each time. The MIC (against Mycobacteroides chelonae; in [2]; in assay [3]) was more than 64 µg/mL in each case.

As to `Cc1cccc2c(=O)n(-c3cccc(OCc4cn(-c5cccc(Cl)c5)nn4)c3)c(/C=C/c3ccc(C#N)cc3)nc12`, the MIC (against Staphylococcus aureus; against Escherichia coli; with Klebsiella pneumoniae; in the assay on Acinetobacter baumannii; with Pseudomonas aeruginosa; in assay [1]) was more than 64 µg/mL each time. Also, the MIC (in the assay with Mycobacteroides chelonae; in [2]; in assay [3]) was more than 64 µg/mL each time.

On to `Cc1nc2ccccc2c(=O)n1-c1cccc(-n2cc(-c3ccccc3)nn2)c1`, for which the MIC (in the assay with Staphylococcus aureus; with Escherichia coli; against Klebsiella pneumoniae; in the assay with Acinetobacter baumannii; in the assay on Pseudomonas aeruginosa; in assay [1]) was more than 64 µg/mL in each case. For the same molecule, the minimal inhibitory concentration (MIC) (in the assay on Mycobacteroides chelonae; in [2]; in assay [3]) was more than 64 µg/mL each time.

For `O=c1c2ccccc2nc(/C=C/c2ccc(Cl)cc2)n1-c1cccc(OCc2cn(-c3cccc(F)c3)nn2)c1`, the MIC in the assay on Staphylococcus aureus is 4 µg/mL (≈ 7.27 µM); against Escherichia coli it was more than 64 µg/mL; against Klebsiella pneumoniae, more than 64 µg/mL; with Acinetobacter baumannii, more than 64 µg/mL; against Pseudomonas aeruginosa it was more than 64 µg/mL; in [1], more than 64 µg/mL. For the same molecule, the MIC (against Mycobacteroides chelonae; in assay [2]; in assay [3]) was more than 64 µg/mL in each case.

`NNC(=O)c1ccncc1` [ISONIAZID]: the MIC in [3] amounted to 0.03 µg/mL (≈ 0.219 µM).

Turning to `N#Cc1ccc(/C=C/c2nc3ccccc3c(=O)n2-c2cccc(OCc3cn(Cc4ccc(Br)cc4)nn3)c2)cc1`, the minimal inhibitory concentration (MIC) in the assay on Staphylococcus aureus was 16 µg/mL (≈ 26 µM); in the assay on Escherichia coli it was more than 64 µg/mL; against Klebsiella pneumoniae, more than 64 µg/mL; against Acinetobacter baumannii it was more than 64 µg/mL; against Pseudomonas aeruginosa it was more than 64 µg/mL; in assay [1], more than 64 µg/mL. Moreover, the MIC (in the assay on Mycobacteroides chelonae; in [2]; in assay [3]) was more than 64 µg/mL each time.

Consider `CCC(C)(C)c1ccc(OCc2cn(-c3cccc(-n4c(/C=C/c5ccc(C#N)cc5)nc5ccccc5c4=O)c3)nn2)cc1`, for which the MIC (in the assay on Staphylococcus aureus; in the assay on Escherichia coli; with Klebsiella pneumoniae; in the assay on Acinetobacter baumannii; against Pseudomonas aeruginosa; in assay [1]) was more than 64 µg/mL throughout. Moreover, the MIC (with Mycobacteroides chelonae; in assay [2]) was more than 64 µg/mL each time.

Consider `CC(C)C[C@@H]1NC(=O)[C@@H](Cc2ccccc2)NC(=O)[C@H](CCN)NC(=O)[C@@H](NC(=O)[C@H](CCN)NC(=O)[C@@H](N)[C@@H](C)O)CCNC(=O)[C@H]([C@@H](C)O)NC(=O)[C@H](CCN)NC(=O)[C@H](CCN)NC1=O` [POLYMYXIN B NONAPEPTIDE] (H-T[Dab][Dab][Dab][dF]L[Dab][Dab]T; lactam 3-C), for which the MIC with Escherichia coli and in the assay with Acinetobacter baumannii was more than 128 µg/mL each time.
